From ChEMBL document CHEMBL1126770, “2,5-Dimethoxy congeners of (+)-and (-)-3-(3-hydroxyphenyl)-N-n- propylpiperidine” (1993)

What was measured:
Rattus norvegicus [1] = assay: DA2 antagonist activity was tested by its ability to decrease the arterial pressure in anesthetized rat at 100 ug/kg; format: functional, Artery
Procedure, shortened: (§1)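 Sprague-Dawley rats under urethane anaesthesia (900 mg/kg ip), with a femoral vein cannula for drug. Compound given iv as cumulative doses spaced 0.48 log10 units apart, each after responses had been stable ≥5 min. Mean arterial pressure was recorded from the femoral artery via a transducer, as decrease in mmHg. Three rats per compound; mean ± SD.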

Rattus norvegicus [2] = assay: DA2 antagonist activity was tested by its ability to decrease the heart rate in anesthetized rat at 100 ug/kg; format: functional
Procedure, shortened: (§2)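 Urethane-anaesthetised (900 mg/kg ip) Sprague-Dawley rats received iv cumulative doses via the femoral vein, at 0.48 log10 steps once responses had been stable ≥5 min. Heart rate came from a cardiotachometer triggered by the femoral arterial pulse, as decrease in beats/min. n = 3 rats per compound; mean ± SD.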

Rattus norvegicus [3] = assay: DA2 antagonist activity was tested by the duration of onset of action of cardiovascular response at 30 ug/kg; format: functional, Heart
Procedure, shortened: (§3)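 In anaesthetised Sprague-Dawley rats (urethane 900 mg/kg ip), cumulative iv doses at 0.48 log10 intervals were given via the femoral vein after ≥5 min of stable responses. Duration of hypotension and bradycardia (min) was taken from femoral arterial pressure and pulse-triggered heart rate recordings. Three rats per compound; mean ± SD.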

Rattus norvegicus [4] = assay: DA2 antagonist activity was tested by its ability to decrease the heart rate in anesthetized rat at 10 ug/kg; format: functional; procedure, shortened: as §2
Rattus norvegicus [5] = assay: DA2 antagonist activity was tested by its ability to decrease the arterial pressure in anesthetized rat at 30 ug/kg; format: functional, Artery; procedure, shortened: as §1
Rattus norvegicus [6] = assay: DA2 antagonist activity was tested by its ability to decrease the heart rate in anesthetized rat at 30 ug/kg; format: functional; procedure, shortened: as §2
Rattus norvegicus [7] = assay: DA2 antagonist activity was tested by the duration of onset of action of cardiovascular response at 10 ug/kg; format: functional, Heart; procedure, shortened: as §3
Rattus norvegicus [8] = assay: DA2 antagonist activity was tested by the duration of onset of action of cardiovascular response at 100 ug/kg; format: functional, Heart; procedure, shortened: as §3
Rattus norvegicus [9] = assay: DA2 antagonist activity was tested by its ability to decrease the arterial pressure in anesthetized rat at 10 ug/kg; format: functional, Artery; procedure, shortened: as §1
Rattus norvegicus [10] = assay: DA2 antagonist activity was tested by its ability to decrease the heart rate in anesthetized rat at 1000 ug/kg; format: functional; procedure, shortened: as §2
Rattus norvegicus [11] = assay: DA2 antagonist activity was tested by the duration of onset of action of cardiovascular response at 1000 ug/kg; Insufficient sample for statistical treatment; format: functional, Heart
Rattus norvegicus [12] = assay: DA2 antagonist activity was tested by the duration of onset of action of cardiovascular response at 300 ug/kg; format: functional, Heart; procedure, shortened: as §3
Rattus norvegicus [13] = assay: DA2 antagonist activity was tested by its ability to decrease the arterial pressure in anesthetized rat at 300 ug/kg; format: functional, Artery; procedure, shortened: as §1
Rattus norvegicus [14] = assay: DA2 antagonist activity was tested by its ability to decrease the heart rate in anesthetized rat at 300 ug/kg; format: functional; procedure, shortened: as §2
Rattus norvegicus [15] = assay: DA2 antagonist activity was tested by the duration of onset of action of cardiovascular response at 1000 ug/kg; format: functional, Heart; procedure, shortened: as §3
Rattus norvegicus [16] = assay: DA2 antagonist activity was tested by the duration of onset of action of cardiovascular response at 3000 ug/kg; format: functional, Heart; procedure, shortened: as §3
Rattus norvegicus [17] = assay: DA2 antagonist activity was tested by its ability to decrease the heart rate in anesthetized rat at 3000 ug/kg; format: functional; procedure, shortened: as §2
Rattus norvegicus [18] = assay: DA2 antagonist activity was tested by its ability to decrease the arterial pressure in anesthetized rat at […] ug/kg; format: functional, Artery; procedure, shortened: as §1
Rattus norvegicus [19] = assay: DA2 antagonist activity was tested by its ability to decrease the arterial pressure in anesthetized rat at 3000 ug/kg; format: functional, Artery; procedure, shortened: as §1
Rattus norvegicus [20] = assay: DA2 antagonist activity was tested by its to decrease the heart rate in anesthetized rat at 3000 ug/kg; format: functional; procedure, shortened: as §2
Rattus norvegicus [21] = assay: DA2 antagonist activity was tested by its to decrease the heart rate in anesthetized rat at 300 ug/kg; format: functional; procedure, shortened: as §2
Rattus norvegicus [22] = assay: DA2 antagonist activity was tested by its to decrease the heart rate in anesthetized rat at 1000 ug/kg; format: functional; procedure, shortened: as §2

Question: How did the Decrease in pressure (Rattus norvegicus [1]) turn out when `CCCN1CCC[C@H](c2cccc(O)c2)C1` was run?
Answer: Its Decrease in pressure is 23 mmHg.

Question: And the “Decrease in heart rate” value (Rattus norvegicus [2])?
Answer: Its value is 44 beats min-1.

Question: What about the Duration of action (Rattus norvegicus [3]) of the same compound?
Answer: Its Duration of action is 10 min.

Question: And the “Decrease in heart rate” value (Rattus norvegicus [4])?
Answer: The value was 13 beats min-1.

Question: What about the Decrease in pressure (Rattus norvegicus [5]) of the same compound?
Answer: The Decrease in pressure was 16 mmHg.

Question: And the “Decrease in heart rate” value (Rattus norvegicus [6])?
Answer: The value was 37 beats min-1.

Question: And the Duration of action (Rattus norvegicus [7])?
Answer: The Duration of action was 6 min.

Question: What about the Duration of action (Rattus norvegicus [8]) of the same compound?
Answer: The Duration of action was 14 min.

Question: And the Decrease in pressure (Rattus norvegicus [9])?
Answer: The Decrease in pressure was 5 mmHg.

Question: Which results are given for `CCCN1CCCC(c2cc(OC)ccc2OC)C1` (single isomer, unassigned; (+))?
Answer: Decrease in heart rate (Rattus norvegicus [10]): 30 beats min-1; Duration of action (Rattus norvegicus [11]): 18 min

Question: Which Duration of action (Rattus norvegicus [12]) does the source give for `CCCN1CCCC(c2cc(OC)ccc2OC)C1` (single isomer, unassigned; (-)) here?
Answer: Its Duration of action is 2 min.

Question: And the “Decrease in heart rate” value (Rattus norvegicus [10])?
Answer: The value was 40 beats min-1.

Question: And the Decrease in pressure (Rattus norvegicus [13])?
Answer: Its Decrease in pressure is 15 mmHg.

Question: What about the “Decrease in heart rate” value (Rattus norvegicus [14]) of the same compound?
Answer: The value was 10 beats min-1.

Question: And the Duration of action (Rattus norvegicus [15])?
Answer: Its Duration of action is 5 min.

Question: And the Duration of action (Rattus norvegicus [16])?
Answer: Its Duration of action is 10 min.

Question: What about the “Decrease in heart rate” value (Rattus norvegicus [17]) of the same compound?
Answer: Its value is 45 beats min-1.

Question: And the Decrease in pressure (Rattus norvegicus [18])?
Answer: The Decrease in pressure was 27 mmHg.

Question: Which results are given for `CCCN1CCCC(c2cc(OC)ccc2OC)C1` (racemic)?
Answer: Decrease in pressure (Rattus norvegicus [19]): 23 mmHg; Duration of action (Rattus norvegicus [12]): 5 min; Decrease in heart rate (Rattus norvegicus [20]): 45 beats min-1; Decrease in pressure (Rattus norvegicus [13]): 10 mmHg; Decrease in heart rate (Rattus norvegicus [21]): 17 beats min-1; Duration of action (Rattus norvegicus [15]): 8 min; Duration of action (Rattus norvegicus [16]): 13 min; Decrease in heart rate (Rattus norvegicus [22]): 35 beats min-1
